Calls of active or inactive are those of the source. No cut-off for these calls is given here.
How the values were obtained:
[1] = target: T1, Histidine-rich protein PFHRP-II (Plasmodium falciparum) (UniProt P05227); assay: Inhibition of beta-hematin formation assessed as inhibition of flavoprotein polymerization at 5 to 100 mM after 48 hrs; assay type: functional
T1 sequence (whole entry): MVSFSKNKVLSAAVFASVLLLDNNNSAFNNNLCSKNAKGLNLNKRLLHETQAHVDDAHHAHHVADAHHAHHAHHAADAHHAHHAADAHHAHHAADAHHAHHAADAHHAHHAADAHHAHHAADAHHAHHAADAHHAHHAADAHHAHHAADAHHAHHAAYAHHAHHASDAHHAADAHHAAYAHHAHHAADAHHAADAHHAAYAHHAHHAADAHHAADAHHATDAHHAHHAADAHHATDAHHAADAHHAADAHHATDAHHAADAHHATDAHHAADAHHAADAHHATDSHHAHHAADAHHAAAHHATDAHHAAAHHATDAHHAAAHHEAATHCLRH
Method in brief: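 Hemin chloride in DMSO is mixed with compound in DMSO (100–5 range), tested in triplicate, with water or DMSO controls. Reaction is started with 0.2 M acetate buffer pH 4.4 and run at 37 °C for 48 h. Pellet is washed twice with DMSO, dissolved in 0.2 N NaOH, diluted 1:2 in 0.1 N NaOH, and read at 405 nm. Result is % inhibition of FP polymerization.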

Plasmodium berghei [2] = assay: Antimalarial activity against chloroquine-sensitive Plasmodium berghei ANKA infected BALB/c mice (Mus musculus) erythrocytes at 10 uM after 18 hrs as reduced hemoglobin hydrolysis; assay type: functional
Method in brief: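 Trophozoite-rich extract from P. berghei-infected mouse blood (30–50% parasitemia, Percoll-enriched mature forms, saponin-lysed, freeze-thawed) digests native mouse hemoglobin with 10 mM GSH in 0.2 M acetate buffer pH 5.4. Compound is added in DMSO. Incubation is 37 °C for 18 h. Globin 14 kDa band is assessed by SDS-PAGE densitometry against a DMSO control and expressed as % inhibition of hydrolysis.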

Plasmodium berghei [3] = assay: Antimalarial activity as MST against chloroquine-sensitive Plasmodium berghei ANKA infected BALB/c mice (Mus musculus) erythrocytes at 20 mg/kg intraperitoneal dose for 4 days (RVb=11.66+/-1.66 days); assay type: functional
Plasmodium berghei [4] = assay: Antimalarial activity against chloroquine-sensitive Plasmodium berghei ANKA infected BALB/c mice (Mus musculus) erythrocytes at 20 mg/kg intraperitoneal dose for 4 days as parasitaemia
Plasmodium berghei [5] = assay: Antimalarial activity against chloroquine-sensitive Plasmodium berghei ANKA infected BALB/c mice (Mus musculus) erythrocytes at 20 mg/kg intraperitoneal dose for 4 days
Plasmodium berghei [6] = assay: Antimalarial activity as parasitaemia against chloroquine-sensitive Plasmodium berghei ANKA infected BALB/c mice (Mus musculus) erythrocytes at 25 mg/kg intraperitoneal dose for 4 days; assay type: functional
Method in brief: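 Male Balb-C mice infected with 10^6 P. berghei ANKA-infected erythrocytes; n=6. Compound is given as a DMSO stock diluted in 2% saline–Tween 20, ip once daily for 4 days starting 2 h post-infection. Chloroquine is given at 25 mg/kg. Day-4 parasitemia is read from Giemsa smears and survival days are recorded versus untreated controls. Mean ± SEM.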

Plasmodium berghei [7] = assay: Antimalarial activity as MST against chloroquine-sensitive Plasmodium berghei ANKA infected BALB/c mice (Mus musculus) erythrocytes at 25 mg/kg intraperitoneal dose for 4 days (RVb=11.66+/-1.66 days); assay type: functional

SMILES | inhibition [1] [%] | inhibition at 10 µM (Plasmodium berghei [2]) [%] | further results
Nc1n[nH]c2c1S(=O)(=O)c1cc(Cl)ccc1N2c1ccc(Cl)c(Cl)c1 | < 5 | 0 | –
COc1cccc(N2c3ccc(Cl)cc3S(=O)(=O)c3c(N)nc(N)nc32)c1 | < 5 | 0 | –
COc1cccc(N2c3cc(Cl)ccc3S(=O)(=O)c3c(N)n[nH]c32)c1 | < 5 | 47.3 | –
Nc1nc(N)c2c(n1)N(c1ccccc1)c1cc(Cl)ccc1S2(=O)=O | < 5 | 83.7 | Activity (Plasmodium berghei [3]): 10.8 days; Activity (Plasmodium berghei [4]): 12.7%
Nc1nc(N)c2c(n1)N(c1ccc(Cl)cc1)c1cc(Cl)ccc1S2(=O)=O | < 5 | 67.2 | –
Cc1ccc(N2c3ccc(Cl)cc3S(=O)(=O)c3c(N)n[nH]c32)cc1 | < 5 | 0 | –
COc1cccc(N2c3ccc(Cl)cc3S(=O)(=O)c3c(N)n[nH]c32)c1 | < 5 | 0 | –
CC(=O)N[C@@H](CC(C)C)C(=O)N[C@@H](CC(C)C)C(=O)N[C@H](C=O)CCCNC(=N)N [LEUPEPTIN] | – | 89.1 | –
Cc1ccccc1N1c2ccc(Cl)cc2S(=O)(=O)c2c(N)n[nH]c21 | < 5 | 0 | –
COc1ccc(N2c3cc(Cl)ccc3S(=O)(=O)c3c(N)n[nH]c32)cc1 | < 5 | 54.8 | –
Cc1ccccc1N1c2ccc(Cl)cc2S(=O)(=O)c2c(N)nc(N)nc21 | < 5 | 0 | –
CC(C)CC(=O)N[C@H](C(=O)N[C@H](C(=O)N[C@@H](CC(C)C)[C@@H](O)CC(=O)N[C@@H](C)C(=O)N[C@@H](CC(C)C)[C@@H](O)CC(=O)O)C(C)C)C(C)C [PEPSTATIN] | – | 92.9 | –
Cc1ccccc1N1c2cc(Cl)ccc2S(=O)(=O)c2c(N)nc(N)nc21 | < 5 | 72.6 | –
Nc1n[nH]c2c1S(=O)(=O)c1ccc(Cl)cc1N2c1cccc(Cl)c1 | 85.4 | 58.9 | Activity (Plasmodium berghei [3]): 12.5 days; Activity (Plasmodium berghei [4]): 10.33%
COc1ccc(N2c3ccc(Cl)cc3S(=O)(=O)c3c(N)nc(N)nc32)cc1 | < 5 | 0 | –
Cc1ccccc1N1c2cc(Cl)ccc2S(=O)(=O)c2c(N)n[nH]c21 | < 5 | 92.3 | Activity (Plasmodium berghei [3]): 13 days; Activity (Plasmodium berghei [5]): inactive; Activity (Plasmodium berghei [4]): 9.75%
COc1cccc(N2c3cc(Cl)ccc3S(=O)(=O)c3c(N)nc(N)nc32)c1 | < 5 | 56.3 | –
Nc1nc(N)c2c(n1)N(c1ccc(Cl)c(Cl)c1)c1ccc(Cl)cc1S2(=O)=O | < 5 | 0 | –
COc1ccc(N2c3cc(Cl)ccc3S(=O)(=O)c3c(N)nc(N)nc32)cc1 | < 5 | 40.9 | –
Nc1nc(N)c2c(n1)N(c1ccc(Br)cc1)c1cc(Cl)ccc1S2(=O)=O | < 5 | 49 | –
Nc1n[nH]c2c1S(=O)(=O)c1cc(Cl)ccc1N2c1ccccc1 | < 5 | 0 | –
Cc1ccc(C)c(N2c3ccc(Cl)cc3S(=O)(=O)c3c(N)n[nH]c32)c1 | < 5 | 0 | –
Nc1nc(N)c2c(n1)N(c1ccc(Br)cc1)c1ccc(Cl)cc1S2(=O)=O | < 5 | 0 | –
CCN(CC)CCCC(C)Nc1ccnc2cc(Cl)ccc12 (configuration not stated) [CHLOROQUINE] | – | 24.1 | Activity (Plasmodium berghei [6]): 1.3%; Activity (Plasmodium berghei [7]): 30 days
Nc1n[nH]c2c1S(=O)(=O)c1ccc(Cl)cc1N2c1ccccc1 | < 5 | 76.4 | –
Nc1n[nH]c2c1S(=O)(=O)c1ccc(Cl)cc1N2c1ccc(Cl)cc1 | < 5 | 55.8 | –
Cc1ccc(C)c(N2c3cc(Cl)ccc3S(=O)(=O)c3c(N)n[nH]c32)c1 | < 5 | 69.4 | –
Nc1nc(N)c2c(n1)N(c1ccccc1)c1ccc(Cl)cc1S2(=O)=O | < 5 | 0 | –
Cc1ccc(N2c3cc(Cl)ccc3S(=O)(=O)c3c(N)nc(N)nc32)cc1 | < 5 | 50.1 | –

Now from value to molecule, other results behind:

inhibition [1] [%] | SMILES | inhibition at 10 µM (Plasmodium berghei [2]) [%] | further results
< 5 | COc1ccc(N2c3ccc(Cl)cc3S(=O)(=O)c3c(N)n[nH]c32)cc1 | 0 | –
< 5 | Nc1n[nH]c2c1S(=O)(=O)c1cc(Cl)ccc1N2c1cccc(Cl)c1 | 0 | –
< 5 | Cc1ccc(N2c3cc(Cl)ccc3S(=O)(=O)c3c(N)n[nH]c32)cc1 | 78.8 | –
< 5 | Nc1nc(N)c2c(n1)N(c1cccc(Cl)c1)c1ccc(Cl)cc1S2(=O)=O | 0 | –
< 5 | Nc1nc(N)c2c(n1)N(c1ccc(Cl)c(Cl)c1)c1cc(Cl)ccc1S2(=O)=O | 76 | –
< 5 | Nc1n[nH]c2c1S(=O)(=O)c1cc(Cl)ccc1N2c1ccc(Cl)cc1 | 0 | –
< 5 | Cc1ccc(C)c(N2c3cc(Cl)ccc3S(=O)(=O)c3c(N)nc(N)nc32)c1 | 64.6 | –
< 5 | Nc1nc(N)c2c(n1)N(c1ccc(Cl)cc1)c1ccc(Cl)cc1S2(=O)=O | 0 | –
< 5 | Cc1ccc(C)c(N2c3ccc(Cl)cc3S(=O)(=O)c3c(N)nc(N)nc32)c1 | 0 | –
< 5 | Nc1n[nH]c2c1S(=O)(=O)c1ccc(Cl)cc1N2c1ccc(Br)cc1 | 26.7 | –
< 5 | Nc1n[nH]c2c1S(=O)(=O)c1cc(Cl)ccc1N2c1ccc(Br)cc1 | 0 | –
< 5 | Nc1n[nH]c2c1S(=O)(=O)c1ccc(Cl)cc1N2c1ccc(Cl)c(Cl)c1 | 67.6 | –
< 5 | Nc1nc(N)c2c(n1)N(c1cccc(Cl)c1)c1cc(Cl)ccc1S2(=O)=O | 0 | –
< 5 | Cc1ccc(N2c3ccc(Cl)cc3S(=O)(=O)c3c(N)nc(N)nc32)cc1 | 0 | –

From ChEMBL document CHEMBL1137713, “Synthesis and antimalarial activity of pyrazolo and pyrimido benzothiazine dioxide derivatives” (2009)
